# Experiments:
# Fusarium graminearum [1] = assay: Antimicrobial activity against Gibberella zeae at 50 ug/mL by mycelium growth rate method; assay type: functional
# Method in brief: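 Mycelium growth rate assay with anthranilamide and fenpiclonil as controls. Once mycelia had grown completely, the mycelial diameter was measured and the inhibition rate was calculated from it by formula.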
# Alternaria solani [2] = assay: Antimicrobial activity against Alternaria solani at 50 ug/mL by mycelium growth rate method; assay type: functional
# Method in brief: (§1)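 Mycelium growth-rate assay with anthranilamide and fenpiclonil as controls. Colony diameter is measured once the mycelia have grown completely, and the inhibition rate is calculated from the diameters by formula.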
# [3] = test system: Botryosphaeria berengeriana; assay: Antimicrobial activity against Physalospora piricola at 50 ug/mL by mycelium growth rate method; assay type: functional; method in brief: as §1
# Mycosphaerella arachidis [4] = assay: Antimicrobial activity against Cercospora arachidicola at 50 ug/mL by mycelium growth rate method; assay type: functional; method in brief: as §1
# Fusarium [5] = assay: Antimicrobial activity against Fusarium […] at 50 ug/mL by mycelium growth rate method; assay type: functional; method in brief: as §1
# Mycosphaerella arachidis [6] = assay: Antimicrobial activity against Cercospora arachidicola by mycelium growth rate method; assay type: functional, organism-based; method in brief: as §1
# [7] = test system: Botryosphaeria berengeriana; assay: Antimicrobial activity against Physalospora piricola by mycelium growth rate method; assay type: functional, organism-based; method in brief: as §1
# Alternaria solani [8] = assay: Antimicrobial activity against Alternaria solani by mycelium growth rate method; assay type: functional, organism-based; method in brief: as §1
# Fusarium [9] = assay: Antimicrobial activity against Fusarium […] by mycelium growth rate method; assay type: functional, organism-based; method in brief: as §1
# Fusarium graminearum [10] = assay: Antimicrobial activity against Gibberella zeae by mycelium growth rate method; assay type: functional, organism-based
Structure (SMILES),inhibition at 50 µg/mL (Fusarium graminearum [1]) [%],inhibition at 50 µg/mL (Alternaria solani [2]) [%],inhibition at 50 µg/mL [3] [%],inhibition at 50 µg/mL (Mycosphaerella arachidis [4]) [%],inhibition at 50 µg/mL (Fusarium [5]) [%],EC50 (Mycosphaerella arachidis [6]) [µg/mL],EC50 [7] [µg/mL],EC50 (Alternaria solani [8]) [µg/mL],EC50 (Fusarium [9]) [µg/mL],EC50 (Fusarium graminearum [10]) [µg/mL]
N#Cc1cccc(CONC(=O)c2cc(Br)c(Br)[nH]2)c1,8.8,21.1,25.3,35.7,18,,,,,
N#Cc1ccc(CONC(=O)c2cc(Br)c(Br)[nH]2)cc1,20.6,31.6,48.1,35,19,,,,,
O=C(NOCc1ccc([N+](=O)[O-])cc1)c1cc(Br)c(Br)[nH]1,13,26.7,16.7,18.8,17.6,,,,,
CO/C=C(/C(=O)OC)c1ccccc1CONC(=O)c1cc(Br)c(Br)[nH]1,0,52.4,13.6,26.7,6.7,,,,,
C#CCOc1ccc(CONC(=O)c2ccc[nH]2)cc1OC,9.1,35.3,100,20,16.7,> 50,4.5,> 50,> 50,> 50
O=C(NOCc1ccc(F)cc1)c1ccc[nH]1,7,0,6.2,12,0,,,,,
CO/C=C(/C(=O)OC)c1ccccc1CONC(=O)c1ccc[nH]1,8.5,0,16.1,13.3,0,,,,,
C#CCOc1ccc(CONC(=O)c2[nH]c(Br)c(Br)c2Br)cc1OC,9.1,11.8,25.8,33.3,22.2,,,,,
O=C(NOCc1ccc(F)cc1)c1[nH]c(Br)c(Br)c1Br,15.5,19.2,18.5,28,8.3,,,,,
CO/C=C(/C(=O)OC)c1ccccc1CONC(=O)c1[nH]c(Br)c(Br)c1Br,13.6,5.9,25,26.7,27.8,,,,,
C#CCOc1ccc(CONC(=O)c2cc(Cl)c(Cl)[nH]2)cc1OC,21.1,42.3,6.2,44,0,,,,,
O=C(NOCc1ccc(F)cc1)c1cc(Cl)c(Cl)[nH]1,19.5,30.8,18.5,16,22.2,,,,,
CO/C=C(/C(=O)OC)c1ccccc1CONC(=O)c1cc(Cl)c(Cl)[nH]1,21.1,42.3,24.7,40,8.3,,,,,
C#CCOc1ccc(CON(C)C(=O)c2ccc[nH]2)cc1OC,0,13.3,5.8,19.2,31.6,,,,,
C#CCOc1ccc(CON(C)C(=O)c2cccn2C)cc1OC,20,16.7,6,7.7,31.6,,,,,
C#CCOc1ccc(CONC(=O)c2cc(Br)c(Br)[nH]2)cc1OC,8.7,64.9,90,56.3,47.1,24.4,9.78,20,> 50,> 50

Structure (SMILES),inhibition at 50 µg/mL (Fusarium graminearum [1]) [%],inhibition at 50 µg/mL (Alternaria solani [2]) [%],inhibition at 50 µg/mL [3] [%],inhibition at 50 µg/mL (Mycosphaerella arachidis [4]) [%],inhibition at 50 µg/mL (Fusarium [5]) [%],EC50 (Mycosphaerella arachidis [6]) [µg/mL],EC50 [7] [µg/mL],EC50 (Alternaria solani [8]) [µg/mL],EC50 (Fusarium [9]) [µg/mL],EC50 (Fusarium graminearum [10]) [µg/mL]
COc1ccc(CONC(=O)c2cc(Br)c(Br)[nH]2)cc1OC,4.6,73.3,50,60,41.2,,,,,
O=C(NOCc1ccc2c(c1)OCO2)c1cc(Br)c(Br)[nH]1,14.7,31.6,18.5,75,23.8,,,,,
O=C(NOCc1ccccc1)c1cc(Br)c(Br)[nH]1,9.1,66.7,40.9,53.3,40,,,,,
O=C(NOCc1ccccc1F)c1cc(Br)c(Br)[nH]1,18.2,76.2,27.3,50.3,41.2,,,,,
O=C(NOCc1cccc(F)c1)c1cc(Br)c(Br)[nH]1,4.5,61.9,40.9,54,40.8,,,,,
O=C(NOCc1ccc(F)cc1)c1cc(Br)c(Br)[nH]1,21.7,66.5,55.1,62.5,58,,,,,
O=C(NOCc1ccccc1Cl)c1cc(Br)c(Br)[nH]1,13.6,19,13.4,20,0,,,,,
O=C(NOCc1cccc(Cl)c1)c1cc(Br)c(Br)[nH]1,17.4,66.7,38.9,80,47,,,,,
O=C(NOCc1ccc(Cl)nc1)c1cc(Br)c(Br)[nH]1,0,5.3,37,28.6,23.8,,,,,
O=C(NOCc1ccc(Cl)cc1Cl)c1cc(Br)c(Br)[nH]1,11.8,21.1,33.3,35.7,33.3,,,,,
O=C(NOCc1ccc(Cl)c(Cl)c1)c1cc(Br)c(Br)[nH]1,17.4,40,27.8,43.8,23.5,,,,,
O=C(NOCc1ccc(Br)cc1)c1cc(Br)c(Br)[nH]1,2.9,31.6,33.3,50,4.8,,,,,
N#Cc1ccccc1CONC(=O)c1cc(Br)c(Br)[nH]1,14.7,10.5,14.8,14.3,14,,,,,
NC(=O)c1ccccc1N [ANTHRANILAMIDE],38,42.3,43.2,52,27.8,,,,,
N#Cc1c[nH]cc1-c1cccc(Cl)c1Cl [FENPICLONIL],100,100,100,100,18,0.38,0.8,0.55,> 50,1.71
